Data: ChEMBL document CHEMBL1158120, “Cytotoxic oxygenated triterpenoid saponins from Symplocos chinensis” (J Nat Prod, 2006)
pIC50: −log10 of the molar value.

Assays:
Format in all cases: functional, cell-based
[1] = test system: A549; experiment: Cytotoxicity against human A549 cells by MTT assay
Summary of the method: (§1)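 MTT read-out of tumour-cell viability. IC50 values in µM are reported as means of three independent experiments.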

[2] = test system: BGC-823; experiment: Cytotoxicity against human BGC-823 cells by MTT assay; summary of the method: as §1
[3] = test system: HCT-8; experiment: Cytotoxicity against human HCT8 cells by MTT assay; summary of the method: as §1
[4] = test system: Bel-7402; experiment: Cytotoxicity against human Bel-7402 cells by MTT assay; summary of the method: as §1
[5] = test system: A2780; experiment: Cytotoxicity against human A2780 cells by MTT assay; summary of the method: as §1

| SMILES | pIC50 [1] | pIC50 [2] | pIC50 [3] | pIC50 [4] | pIC50 [5] |
| --- | --- | --- | --- | --- | --- |
| CC1(C)C[C@H]2C3=CC[C@@H]4[C@@]5(C)CC[C@H](O)C(C)(C)[C@@H]5CC[C@@]4(C)[C@]3(C)[C@@H](O)[C@@H](O)[C@@]2(CO)[C@@H](O)[C@@H]1O [R1-barrigenol] | < 5.00 | < 5.00 | < 5.00 | < 5.00 | < 5.00 |
| CCCCOC(=O)[C@H]1O[C@@H](O[C@H]2CC[C@]3(C)[C@H]4CC=C5[C@@H]6CC(C)(C)C[C@H](OC(=O)/C=C(/C)CCC=C(C)C)[C@]6(CO)[C@H](O)[C@H](O)[C@@]5(C)[C@]4(C)CC[C@H]3C2(C)C)[C@H](O[C@@H]2O[C@H](CO)[C@@H](O)[C@H](O)[C@H]2O)[C@@H](O)[C@@H]1O[C@@H]1O[C@@H](CO)[C@H](O)[C@H]1O [SYMPLOCOSOSIDE F] | < 5.00 | < 5.00 | 5.40 | < 5.00 | < 5.00 |
| CC1(C)C[C@H](O)[C@]2(CO)[C@H](O)[C@H](O)[C@]3(C)C(=CC[C@@H]4[C@@]5(C)CC[C@H](O)C(C)(C)[C@@H]5CC[C@]43C)[C@@H]2C1 | < 5.00 | < 5.00 | < 5.00 | < 5.00 | < 5.00 |
| CC(C)=CCC/C(C)=C\C(=O)O[C@H]1[C@H](OC(=O)C(C)C)[C@]2(CO)[C@H](O)[C@H](O)[C@]3(C)C(=CC[C@@H]4[C@@]5(C)CC[C@H](O)C(C)(C)[C@@H]5CC[C@]43C)[C@@H]2CC1(C)C | < 5.00 | < 5.00 | < 5.00 | < 5.00 | < 5.00 |
| CCC(C)C(=O)O[C@H]1[C@H](OC(=O)/C=C/c2ccccc2)C(C)(C)C[C@H]2C3=CC[C@@H]4[C@@]5(C)CC[C@H](O[C@@H]6O[C@H](CO)[C@@H](O[C@@H]7O[C@@H](CO)[C@H](O)[C@H]7O)[C@H](O)[C@H]6O[C@@H]6O[C@H](CO)[C@@H](O)[C@H](O)[C@H]6O)C(C)(C)[C@@H]5CC[C@@]4(C)[C@]3(C)[C@@H](O)[C@@H](O)[C@]21CO (some centres undefined) [SYMPLOCOSOSIDE X] | 5.68 | < 5.00 | 5.77 | 5.74 | 5.80 |
| CC(=O)O[C@@H]1[C@@H](O[C@@H]2O[C@H](CO)[C@@H](O)[C@H](O)[C@H]2O)[C@H](O[C@H]2CC[C@]3(C)[C@H]4CC=C5[C@@H]6CC(C)(C)[C@@H](OC(=O)/C=C(\C)CCC=C(C)C)[C@H](OC(=O)C(C)C)[C@]6(CO)[C@H](O)[C@H](O)[C@@]5(C)[C@]4(C)CC[C@H]3C2(C)C)O[C@H](C(=O)O)[C@H]1O[C@@H]1O[C@@H](CO)[C@H](O)[C@H]1O [SYMPLOCOSOSIDE M] | < 5.00 | < 5.00 | 5.57 | 5.42 | 5.64 |
| CCC(C)C(=O)O[C@H]1[C@H](OC(=O)/C=C/c2ccccc2)C(C)(C)C[C@H]2C3=CC[C@@H]4[C@@]5(C)CC[C@H](O[C@@H]6O[C@H](C(=O)O)[C@@H](O)[C@H](O)[C@H]6O[C@@H]6O[C@H](CO)[C@@H](O)[C@H](O)[C@H]6O)C(C)(C)[C@@H]5CC[C@@]4(C)[C@]3(C)[C@@H](O)[C@@H](O)[C@]21CO (some centres undefined) [SYMPLOCOSOSIDE N] | < 5.00 | < 5.00 | 5.74 | 5.77 | 5.49 |
| COc1cccc2c1C(=O)c1c(O)c3c(c(O)c1C2=O)C[C@@](O)(C(=O)CO)C[C@@H]3O[C@H]1C[C@H](N)[C@H](O)[C@H](C)O1 [DOXORUBICIN] | – | 6.00 | 6.10 | 6.00 | 7.00 |
| CC(=O)O[C@@H]1[C@@H](O[C@@H]2O[C@H](CO)[C@@H](O)[C@H](O)[C@H]2O)[C@H](O[C@H]2CC[C@]3(C)[C@H]4CC=C5[C@@H]6CC(C)(C)C[C@H](OC(=O)/C=C(/C)CCC=C(C)C)[C@]6(CO)[C@H](O)[C@H](O)[C@@]5(C)[C@]4(C)CC[C@H]3C2(C)C)O[C@H](C(=O)O)[C@H]1O[C@@H]1O[C@@H](CO)[C@H](O)[C@H]1O [SYMPLOCOSOSIDE O] | < 5.00 | < 5.00 | 5.77 | 5.62 | < 5.00 |
| CCOC(=O)[C@H]1O[C@@H](O[C@H]2CC[C@]3(C)[C@H]4CC=C5[C@@H]6CC(C)(C)[C@@H](OC(=O)/C=C(/C)CCC=C(C)C)[C@H](OC(=O)C(C)CC)[C@]6(CO)[C@H](O)[C@H](O)[C@@]5(C)[C@]4(C)CC[C@H]3C2(C)C)[C@H](O[C@@H]2O[C@H](CO)[C@@H](O)[C@H](O)[C@H]2O)[C@@H](O)[C@@H]1O[C@@H]1O[C@@H](CO)[C@H](O)[C@H]1O (some centres undefined) [SYMPLOCOSOSIDE Q] | < 5.00 | < 5.00 | < 5.00 | < 5.00 | 5.26 |
| CCCCOC(=O)[C@H]1O[C@@H](O[C@H]2CC[C@]3(C)[C@H]4CC=C5[C@@H]6CC(C)(C)[C@@H](OC(=O)/C=C/c7ccccc7)[C@H](OC(=O)C(C)CC)[C@]6(CO)[C@H](O)[C@H](O)[C@@]5(C)[C@]4(C)CC[C@H]3C2(C)C)[C@H](O[C@@H]2O[C@H](CO)[C@@H](O)[C@H](O)[C@H]2O)[C@@H](O)[C@@H]1O[C@@H]1O[C@@H](CO)[C@H](O)[C@H]1O (some centres undefined) [SYMPLOCOSOSIDE E] | < 5.00 | < 5.00 | < 5.00 | 5.77 | 5.77 |
| CCC(C)C(=O)O[C@H]1[C@H](OC(=O)c2ccccc2)C(C)(C)C[C@H]2C3=CC[C@@H]4[C@@]5(C)CC[C@H](O[C@@H]6O[C@H](C(=O)O)[C@@H](O[C@@H]7O[C@@H](CO)[C@H](O)[C@H]7O)[C@H](OC(C)=O)[C@H]6O[C@@H]6O[C@H](CO)[C@@H](O)[C@H](O)[C@H]6O)C(C)(C)[C@@H]5CC[C@@]4(C)[C@]3(C)[C@@H](O)[C@@H](O)[C@]21CO (some centres undefined) [SYMPLOCOSOSIDE P] | < 5.00 | < 5.00 | < 5.00 | < 5.00 | 5.48 |
| CCC(C)C(=O)O[C@H]1[C@H](OC(=O)/C=C(/C)CCC=C(C)C)C(C)(C)C[C@H]2C3=CC[C@@H]4[C@@]5(C)CC[C@H](O[C@@H]6O[C@H](C(=O)O)[C@@H](O)[C@H](O)[C@H]6O[C@@H]6O[C@H](CO)[C@@H](O)[C@H](O)[C@H]6O)C(C)(C)[C@@H]5CC[C@@]4(C)[C@]3(C)[C@@H](O)[C@@H](O)[C@]21CO (some centres undefined) [SYMPLOCOSOSIDE R] | < 5.00 | < 5.00 | 5.36 | 5.39 | 5.72 |
| COC(=O)[C@H]1O[C@@H](O[C@H]2CC[C@]3(C)[C@H]4CC=C5[C@@H]6CC(C)(C)[C@@H](OC(=O)/C=C(/C)CCC=C(C)C)[C@H](OC(=O)c7ccccc7)[C@]6(CO)[C@H](O)[C@H](O)[C@@]5(C)[C@]4(C)CC[C@H]3C2(C)C)[C@H](O[C@@H]2O[C@H](CO)[C@@H](O)[C@H](O)[C@H]2O)[C@@H](OC(C)=O)[C@@H]1O[C@@H]1O[C@@H](CO)[C@H](O)[C@H]1O [SYMPLOCOSOSIDE K] | 5.40 | < 5.00 | 5.62 | 5.29 | 6.10 |
| CCC(C)C(=O)O[C@H]1[C@H](OC(=O)/C=C(\C)CCC=C(C)C)C(C)(C)C[C@H]2C3=CC[C@@H]4[C@@]5(C)CC[C@H](O[C@@H]6O[C@H](C(=O)O)[C@@H](O)[C@H](O)[C@H]6O[C@@H]6O[C@H](CO)[C@@H](O)[C@H](O)[C@H]6O)C(C)(C)[C@@H]5CC[C@@]4(C)[C@]3(C)[C@@H](O)[C@@H](O)[C@]21CO (some centres undefined) | < 5.00 | < 5.00 | < 5.00 | < 5.00 | 5.72 |
| CCC(C)C(=O)O[C@H]1[C@H](OC(=O)/C=C(/C)CCC=C(C)C)C(C)(C)C[C@H]2C3=CC[C@@H]4[C@@]5(C)CC[C@H](O[C@@H]6O[C@H](C(=O)O)[C@@H](O[C@@H]7O[C@@H](CO)[C@H](O)[C@H]7O)[C@H](OC(C)=O)[C@H]6O[C@@H]6O[C@H](CO)[C@@H](O)[C@H](O)[C@H]6O)C(C)(C)[C@@H]5CC[C@@]4(C)[C@]3(C)[C@@H](O)[C@@H](O)[C@]21CO (some centres undefined) [SYMPLOCOSOSIDE G] | 5.68 | 5.72 | 5.70 | 5.74 | 5.85 |
| CCCCOC(=O)[C@H]1O[C@@H](O[C@H]2CC[C@]3(C)[C@H]4CC=C5[C@@H]6CC(C)(C)[C@@H](OC(=O)/C=C(\C)CCC=C(C)C)[C@H](OC(=O)C(C)CC)[C@]6(CO)[C@H](O)[C@H](O)[C@@]5(C)[C@]4(C)CC[C@H]3C2(C)C)[C@H](O[C@@H]2O[C@H](CO)[C@@H](O)[C@H](O)[C@H]2O)[C@@H](O)[C@@H]1O[C@@H]1O[C@@H](CO)[C@H](O)[C@H]1O (some centres undefined) [SYMPLOCOSOSIDE D] | < 5.00 | < 5.00 | < 5.00 | 5.72 | 5.76 |
| CCC(C)C(=O)O[C@H]1[C@H](OC(=O)/C=C(\C)CCC=C(C)C)C(C)(C)C[C@H]2C3=CC[C@@H]4[C@@]5(C)CC[C@H](O[C@@H]6O[C@H](C(=O)O)[C@@H](O[C@@H]7O[C@@H](CO)[C@H](O)[C@H]7O)[C@H](OC(C)=O)[C@H]6O[C@@H]6O[C@H](CO)[C@@H](O)[C@H](O)[C@H]6O)C(C)(C)[C@@H]5CC[C@@]4(C)[C@]3(C)[C@@H](O)[C@@H](O)[C@]21CO (some centres undefined) [SYMPLOCOSOSIDE H] | 5.57 | 5.60 | 5.68 | 5.59 | 5.85 |
| CCC(C)C(=O)O[C@H]1[C@H](OC(=O)/C=C(/C)CCC=C(C)C)C(C)(C)C[C@H]2C3=CC[C@@H]4[C@@]5(C)CC[C@H](O[C@@H]6O[C@H](C(=O)OC)[C@@H](O[C@@H]7O[C@@H](CO)[C@H](O)[C@H]7O)[C@H](OC(C)=O)[C@H]6O[C@@H]6O[C@H](CO)[C@@H](O)[C@H](O)[C@H]6O)C(C)(C)[C@@H]5CC[C@@]4(C)[C@]3(C)[C@@H](O)[C@@H](O)[C@]21CO (some centres undefined) [SYMPLOCOSOSIDE I] | < 5.00 | < 5.00 | 5.77 | 5.57 | 5.49 |
